Experimental data as given in ChEMBL document CHEMBL1155319, “Discovery of novel selective HER-2 sheddase inhibitors through optimization of P1 moiety” (Bioorg Med Chem Lett, 2009).

How the values were obtained:
[1] = molecular target: T1, Disintegrin and metalloproteinase domain-containing protein 10 (Homo sapiens, UniProt O14672); test: Inhibition of ADAM-10
T1 sequence (O14672 whole entry): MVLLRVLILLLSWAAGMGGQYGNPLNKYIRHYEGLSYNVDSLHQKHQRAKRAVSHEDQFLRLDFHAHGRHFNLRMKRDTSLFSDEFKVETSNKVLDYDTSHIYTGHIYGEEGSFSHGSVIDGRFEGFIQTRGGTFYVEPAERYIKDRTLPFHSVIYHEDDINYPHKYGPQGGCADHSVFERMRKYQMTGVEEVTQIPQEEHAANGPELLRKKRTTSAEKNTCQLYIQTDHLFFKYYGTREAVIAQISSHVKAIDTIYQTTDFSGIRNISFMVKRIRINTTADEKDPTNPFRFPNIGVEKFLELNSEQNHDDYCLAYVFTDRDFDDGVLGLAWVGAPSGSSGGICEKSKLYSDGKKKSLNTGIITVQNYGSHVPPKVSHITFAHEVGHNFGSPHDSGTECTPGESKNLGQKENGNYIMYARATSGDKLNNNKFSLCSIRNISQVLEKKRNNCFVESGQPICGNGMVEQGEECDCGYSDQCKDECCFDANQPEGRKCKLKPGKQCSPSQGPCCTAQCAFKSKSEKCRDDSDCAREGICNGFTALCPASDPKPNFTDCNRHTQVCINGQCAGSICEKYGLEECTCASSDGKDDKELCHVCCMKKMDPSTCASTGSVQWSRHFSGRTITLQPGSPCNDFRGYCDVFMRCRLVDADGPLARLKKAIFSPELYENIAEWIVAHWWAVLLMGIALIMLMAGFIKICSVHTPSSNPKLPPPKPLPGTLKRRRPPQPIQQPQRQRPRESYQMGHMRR

[2] = molecular target: 72 kDa type IV collagenase (Homo sapiens, UniProt P08253); test: Inhibition of MMP-2
[3] = molecular target: T2, Interstitial collagenase (Homo sapiens, UniProt P03956); test: Inhibition of MMP-1
T2 sequence (P03956 whole entry): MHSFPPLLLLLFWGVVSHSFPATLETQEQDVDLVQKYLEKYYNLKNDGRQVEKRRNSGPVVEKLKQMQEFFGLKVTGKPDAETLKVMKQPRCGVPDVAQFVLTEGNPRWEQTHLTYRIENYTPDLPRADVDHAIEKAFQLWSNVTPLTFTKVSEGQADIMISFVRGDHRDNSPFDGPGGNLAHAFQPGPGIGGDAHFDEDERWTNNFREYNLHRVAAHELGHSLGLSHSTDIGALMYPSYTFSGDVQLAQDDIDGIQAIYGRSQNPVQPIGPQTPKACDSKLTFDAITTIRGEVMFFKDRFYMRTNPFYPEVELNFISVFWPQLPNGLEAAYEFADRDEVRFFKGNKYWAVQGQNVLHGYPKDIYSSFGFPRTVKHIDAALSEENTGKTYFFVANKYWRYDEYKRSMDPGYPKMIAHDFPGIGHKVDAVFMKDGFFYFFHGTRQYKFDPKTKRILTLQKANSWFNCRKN

[4] = molecular target: Stromelysin-1 (Homo sapiens, UniProt P08254); test: Inhibition of MMP-3
[5] = molecular target: Matrix metalloproteinase-9 (Homo sapiens, UniProt P14780); test: Inhibition of MMP-9
[6] = test system: Mus musculus; test: AUC in mouse at 5 mg/kg, po; assay type: ADME, organism-based, Plasma; set-up: dose 5 mg/kg, route oral; settings: in vivo
Outline: (§1)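 Oral dose of 5 mg/kg, given as a suspension.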

[7] = Half life in mouse at 5 mg/kg, po; assay type: ADME, organism-based; set-up: dose 5 mg/kg, route oral; settings: in vivo; outline: as §1
[8] = Permeability across human Caco-2 cells; assay type: ADME, cell-based
[9] = Clearance in human microsome; assay type: ADME; settings: microsomes
Outline: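 Clearance projected from incubation with human microsomes and expressed in L/h/kg.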

72 kDa type IV collagenase, sequence (P08253 whole entry): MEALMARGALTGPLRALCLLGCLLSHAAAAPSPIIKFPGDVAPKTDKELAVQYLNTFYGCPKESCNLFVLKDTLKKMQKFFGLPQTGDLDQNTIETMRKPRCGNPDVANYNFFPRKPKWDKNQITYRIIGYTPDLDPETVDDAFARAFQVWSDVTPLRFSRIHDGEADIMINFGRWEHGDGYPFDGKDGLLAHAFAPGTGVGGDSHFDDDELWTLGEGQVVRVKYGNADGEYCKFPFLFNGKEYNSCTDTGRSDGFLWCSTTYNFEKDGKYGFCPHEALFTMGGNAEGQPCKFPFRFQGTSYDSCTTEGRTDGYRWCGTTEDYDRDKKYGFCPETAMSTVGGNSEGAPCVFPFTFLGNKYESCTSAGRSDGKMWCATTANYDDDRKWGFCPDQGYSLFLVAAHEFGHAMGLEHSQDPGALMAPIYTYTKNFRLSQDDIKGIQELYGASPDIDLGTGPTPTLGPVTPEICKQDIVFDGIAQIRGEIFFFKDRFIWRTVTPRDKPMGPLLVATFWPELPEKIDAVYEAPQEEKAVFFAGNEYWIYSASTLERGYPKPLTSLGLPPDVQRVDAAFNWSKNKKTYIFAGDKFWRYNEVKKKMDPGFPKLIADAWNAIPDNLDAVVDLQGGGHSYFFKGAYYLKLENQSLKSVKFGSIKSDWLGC
Stromelysin-1, sequence (P08254 whole entry): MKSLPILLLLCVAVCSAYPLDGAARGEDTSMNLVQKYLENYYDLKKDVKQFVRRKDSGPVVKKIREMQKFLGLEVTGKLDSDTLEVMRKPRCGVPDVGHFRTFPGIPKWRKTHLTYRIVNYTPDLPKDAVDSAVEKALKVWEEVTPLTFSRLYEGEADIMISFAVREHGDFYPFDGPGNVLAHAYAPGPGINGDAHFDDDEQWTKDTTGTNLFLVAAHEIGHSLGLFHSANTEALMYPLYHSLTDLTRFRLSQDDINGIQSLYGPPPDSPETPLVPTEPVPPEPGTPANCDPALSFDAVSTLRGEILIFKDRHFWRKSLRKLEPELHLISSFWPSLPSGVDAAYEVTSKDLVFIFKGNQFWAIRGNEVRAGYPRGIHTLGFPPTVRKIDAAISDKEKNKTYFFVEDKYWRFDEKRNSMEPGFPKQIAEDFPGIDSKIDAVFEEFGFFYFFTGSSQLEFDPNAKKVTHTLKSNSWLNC
Matrix metalloproteinase-9, sequence (P14780 whole entry): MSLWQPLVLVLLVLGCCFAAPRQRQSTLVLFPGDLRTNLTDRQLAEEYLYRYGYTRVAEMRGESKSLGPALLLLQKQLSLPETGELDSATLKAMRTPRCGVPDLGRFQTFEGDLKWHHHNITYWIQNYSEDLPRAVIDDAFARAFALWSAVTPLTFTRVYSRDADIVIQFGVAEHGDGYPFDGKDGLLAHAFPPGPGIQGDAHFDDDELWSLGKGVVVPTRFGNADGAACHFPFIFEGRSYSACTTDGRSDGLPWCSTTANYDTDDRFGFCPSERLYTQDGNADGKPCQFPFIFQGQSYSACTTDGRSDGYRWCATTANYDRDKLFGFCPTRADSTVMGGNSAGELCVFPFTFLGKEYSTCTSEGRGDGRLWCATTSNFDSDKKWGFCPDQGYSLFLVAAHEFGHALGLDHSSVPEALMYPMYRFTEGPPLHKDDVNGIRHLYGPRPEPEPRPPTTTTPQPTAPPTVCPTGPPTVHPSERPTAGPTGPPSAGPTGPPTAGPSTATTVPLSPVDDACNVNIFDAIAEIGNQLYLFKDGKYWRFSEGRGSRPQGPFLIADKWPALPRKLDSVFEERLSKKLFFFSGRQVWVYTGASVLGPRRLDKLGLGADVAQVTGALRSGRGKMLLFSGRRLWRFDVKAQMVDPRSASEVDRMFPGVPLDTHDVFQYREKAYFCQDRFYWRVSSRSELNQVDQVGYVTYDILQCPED

Compound | IC50 [1] [nM] | IC50 [2] [nM] | IC50 [3] [nM] | IC50 [4] [nM] | IC50 [5] [nM] | AUC [6] [nM/L.hr] | half-life [7] [min] | Papp [8] [×10⁻⁶ cm/s] | CL [9] [mL/min/kg]
O=C(NO)[C@H]1CC(OC(=O)N2CCCC2)CN[C@@H]1C(=O)N1CC[C@H](c2ccccc2)C1 (some centres undefined) | 83 | > 2000 | > 5000 | > 5000 | > 5000 |  |  |  | 
O=C(NO)[C@H]1CC2(CC2)CN[C@@H]1C(=O)N1CC=C(c2ccccc2)CC1 |  | < 5 |  |  |  |  |  |  | 
CC(C)C(=O)N(C)C1CN[C@H](C(=O)N2CC[C@H](c3ccccc3)C2)[C@@H](C(=O)NO)C1 (some centres undefined) | 138 | 502 |  |  |  |  |  |  | 
O=C(NO)[C@H]1C[C@H](OC(=O)N2CCCC2)CN[C@@H]1C(=O)N1CC=C(c2ccccc2)C1 | 60 |  | > 5000 | > 5000 | > 5000 |  |  |  | 
NCCCCNC(=O)CC1CN[C@H](C(=O)N2CCC(c3ccccc3)C2)[C@@H](C(=O)NO)C1 (some centres undefined) | 161 | 1660 |  |  |  |  |  |  | 
CN1C[C@@H](OC(=O)N2CCC(F)(F)C2)C[C@H](C(=O)NO)[C@H]1C(=O)N1CCN(c2ccccc2)CC1 | 125 | > 2000 |  |  |  |  |  |  | 
O=C(NO)[C@H]1C[C@H](OC(=O)N2CCCC2)CN[C@@H]1C(=O)N1CCC(c2ccccc2)CC1 | 99 | > 2000 | > 5000 | > 5000 | > 5000 |  |  |  | 
CN(C(=O)c1ccccc1)C1CN[C@H](C(=O)N2CC[C@H](c3ccccc3)C2)[C@@H](C(=O)NO)C1 (some centres undefined) | 84 | 210 |  |  |  |  |  |  | 
O=C(NO)[C@H]1C[C@@H](OC(=O)N2CCCC2)CN[C@@H]1C(=O)N1CC=C(c2ccccc2)CC1 | 78 | < 5 |  |  |  |  |  |  | 
O=C(NO)[C@H]1CC(OC(=O)N2CCCC2)CN[C@@H]1C(=O)N1Cc2ccccc2C1 (some centres undefined) | 186 | > 2000 | 2500 | > 5000 | > 5000 |  |  |  | 

More lines, in order of falling IC50 [1], values ahead:

IC50 [1] [nM] | IC50 [2] [nM] | IC50 [3] [nM] | IC50 [4] [nM] | IC50 [5] [nM] | AUC [6] [nM/L.hr] | half-life [7] [min] | Papp [8] [×10⁻⁶ cm/s] | CL [9] [mL/min/kg] | Compound
58 | 730 | > 5000 | > 5000 | > 5000 |  |  |  |  | CN(C)C(=O)O[C@H]1C[C@H](C(=O)NO)[C@@H](C(=O)N2CCN(c3ccccc3)CC2)N(C)C1
35 | 843 | > 5000 | > 5000 | > 5000 |  |  |  |  | CN1C[C@@H](OC(=O)N2CCCCCC2)C[C@H](C(=O)NO)[C@H]1C(=O)N1CCN(c2ccccc2)CC1
30 | 581 | > 5000 | > 5000 | > 5000 |  |  |  |  | CN1C[C@@H](OC(=O)N2CC=CC2)C[C@H](C(=O)NO)[C@H]1C(=O)N1CCN(c2ccccc2)CC1
26 | 1470 | > 5000 | > 5000 | > 5000 | 323 | 52.8 |  |  | CN1C[C@@H](OC(=O)N2CCCCCCC2)C[C@H](C(=O)NO)[C@H]1C(=O)N1CCN(c2ccccc2)CC1
23 | 11 |  |  |  |  |  |  |  | CC(C)C(=O)N(C)C1CN[C@H](C(=O)N2CC=C(c3ccccc3)CC2)[C@@H](C(=O)NO)C1 (some centres undefined)
20 | 432 | > 5000 | > 5000 | > 5000 |  |  |  |  | CN1C[C@@H](OC(=O)N2CCC2)C[C@H](C(=O)NO)[C@H]1C(=O)N1CCN(c2ccccc2)CC1
20 | 613 | > 5000 | > 5000 | > 5000 |  |  |  |  | COC(=O)N1C[C@@H](OC(=O)N2CCCC2)C[C@H](C(=O)NO)[C@H]1C(=O)N1CCN(c2ccccc2)CC1
18 | 471 | > 5000 | > 5000 | > 5000 |  |  |  |  | CN1C[C@@H](OC(=O)N2CCCC2)C[C@H](C(=O)NO)[C@H]1C(=O)N1CCN(c2ccccc2)CC1
17 | < 5 |  |  |  |  |  |  |  | O=C(NO)[C@H]1CC(CC(=O)N2CCCC2)CN[C@@H]1C(=O)N1CC=C(c2ccccc2)CC1 (some centres undefined)
14 | 365 |  |  |  |  |  |  |  | O=C(NO)[C@H]1CC(CC(=O)N2CCCC2)CN[C@@H]1C(=O)N1CC[C@H](c2ccccc2)C1 (some centres undefined)
12 | 12 |  |  |  |  |  |  |  | CN(C(=O)c1ccccc1)C1CN[C@H](C(=O)N2CC=C(c3ccccc3)CC2)[C@@H](C(=O)NO)C1 (some centres undefined)
11 | 235 | > 5000 | > 5000 | > 5000 |  |  |  |  | O=C(NO)[C@H]1C[C@H](OC(=O)N2CCCC2)CN[C@@H]1C(=O)N1CCN(c2ccccc2)CC1
11 | < 5 |  |  |  |  |  |  |  | CC(C)OC(=O)N(C)C1CN[C@H](C(=O)N2CC=C(c3ccccc3)CC2)[C@@H](C(=O)NO)C1 (some centres undefined)
9.6 | 344 | > 5000 | > 5000 | > 5000 |  |  | 0.9 | 9.67 | CN1C[C@@H](OC(=O)N2CCCCC2)C[C@H](C(=O)NO)[C@H]1C(=O)N1CCN(c2ccccc2)CC1
9 | 102 | > 5000 | > 5000 | 498 |  |  |  |  | O=C(NO)[C@H]1CC(OC(=O)N2CCCC2)CN[C@@H]1C(=O)N1CC=C(c2ccccc2)CC1 (some centres undefined)
